Bioassay records (PubChem)
A selection: hits, their analogues and other compounds. The true share with any hit is near 4.1%.
FLuc stim CS – FLuc activators, initial screening, artefact control for FLuc-dependent activation tests, biochemical, ATPlite luminescence; Luciferin 4-monooxygenase (Photinus pyralis), P08659; ATPlite luciferase biochemical, 10 min; 0 = ATP-free wells, 1 = DMSO control; activation factor at 10 µM; 200,000 tested, under 10 active; AID 1027, 2008;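 active = luciferase activation factor, scaled between plate controls, of at least 2 with compound at 10 µM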
Target sequence (P08659 whole entry, looked up): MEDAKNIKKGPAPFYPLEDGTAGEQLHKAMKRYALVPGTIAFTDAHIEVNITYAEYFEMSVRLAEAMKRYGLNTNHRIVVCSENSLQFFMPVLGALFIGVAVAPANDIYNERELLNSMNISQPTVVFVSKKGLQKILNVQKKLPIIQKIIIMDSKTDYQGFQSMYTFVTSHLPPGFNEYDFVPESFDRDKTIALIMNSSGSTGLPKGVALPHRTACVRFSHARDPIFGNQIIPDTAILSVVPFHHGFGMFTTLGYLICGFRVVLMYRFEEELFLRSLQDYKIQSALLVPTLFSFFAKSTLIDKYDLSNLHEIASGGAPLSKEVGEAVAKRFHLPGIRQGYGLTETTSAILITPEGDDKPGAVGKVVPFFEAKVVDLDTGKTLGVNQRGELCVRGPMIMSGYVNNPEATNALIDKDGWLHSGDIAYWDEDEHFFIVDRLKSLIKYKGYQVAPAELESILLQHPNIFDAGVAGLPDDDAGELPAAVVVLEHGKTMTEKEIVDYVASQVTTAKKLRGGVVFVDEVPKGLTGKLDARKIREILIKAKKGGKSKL
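Assay system: Luciferase/luciferin detection reagent, cell-free biochemical luciferase assay / Read-out: luciferase activation / Benchmarks: No-ATP low control, compound-free enzyme-plus-ATP high control / Medium: PBS buffer for ATP / Detection: luminescence measurement of luciferase light output / Schedule: 10 min at ambient temperature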
APP 5'UTR act – activators of APP 5'UTR luciferase reporter, primary screen, SH-SY5Y cells. SH-SY5Y APP 5'UTR luciferase reporter, luminescence; zero percent = DMSO vehicle wells. activation, % at 2 µM. hit rate 1% among 190,000;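 active = activation above a set limit, based on mean plus 3 SD of controls, cut at about 140% in these data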
NF-kB neuron act – activators of NF-kB expression in neurons, primary screen, cell-based, HTS | human neuronal cells, NF-kB reporter expression; active compounds read high | hit rate 1.6% among 190,000 | fold change at 12.5 µM; in the data active = fold change above about 3.3
STAT1 act – STAT1 signaling activators, primary screen, cell-based, HTS, luciferase reporter | activation (% of control), % at 5.5 µM | hit rate 2.6% among 200,000 | NIH 3T3 STAT1-luciferase reporter, IFN-gamma, luminescence; 100% = IFN-gamma alone, no compound;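 active = activation above the screen-wide mean activation plus 3 SD, cut at about 130% in these data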;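 note: raw ratio to IFN-gamma control signal so 100% means no change and 0% no light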
FLuc inh counter – firefly luciferase enzyme inhibitors, primary screen, artefact control for luciferase-based inhibitor screens, biochemical, luminescence, ATPLite; inhibition, % at 10 µM; 10 min; Luciferin 4-monooxygenase (Photinus pyralis), P08659; AID 1006, 2008; hit rate 1.5% among 200,000;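 active = inhibition above about 50% when tested at 10 µM, limit read from the data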
* marks the source's active call; other numbers are inactive results; . = no result shown.

SMILES	FLuc stim CS	APP 5'UTR act	NF-kB neuron act	STAT1 act	FLuc inh counter
Cc1ccc2c(c1)C(c1ccncc1)=NNC(c1ccccc1)=N2	0.8	18	2.2	127	23
Cc1ccc(NC(=O)N/C=C/c2ccco2)c(C)c1	1	-6	5.2*	101	0
COc1ccc(-c2nc(-c3ccccc3OC)no2)cc1OC	0.8	31	1.2	132*	18
Cc1ccc(S(=O)(=O)N2CCN(S(=O)(=O)c3ccccc3)C2c2ccc(N(C)C)cc2)cc1 (stereo not drawn)	1	3	0.81	100	-5
Nc1nncn1C(=O)c1cccs1	1.1	13	0.98	102	-5
CC(C)Oc1ccc(-c2cc(C(=O)NCCN3CCOCC3)c3ccccc3n2)cc1	0.3	22	1.2	124	65*
CCc1ccc(C(=O)COC(=O)c2cccc(N3C(=O)c4c(C)nc5ccccc5c4C3=O)c2)cc1	0.5	113	1.2	106	51*
O=C(CCS(=O)(=O)c1cccs1)NC1CCCCCC1	1	16	1.9	130*	-2
Cc1ccc(-c2csc(NC(=O)C3=COCCO3)n2)cc1	1	73	2.2	136*	3
CC(C)(C)n1ncc2c(=O)n(CC(=O)NCc3ccccc3Cl)cnc21	0.9	193*	3.2	145*	13
O=C(NN1CCOCC1)c1cc(-c2cccs2)nc2ccccc12	1	1	1.2	96	0
O=[N+]([O-])c1ccc(Cc2nnc(-c3ccc(F)cc3)o2)cc1	1.1	92	2	114	-9
O=C(Nc1ccc(Cl)cc1)Nc1ccccc1C(=O)O	0.1	119	4.5*	77	90*
Oc1sc(C=Nc2ccc(F)cc2)c2ccccc12	1	118	2	138*	3
O=C(N/N=C/c1cccc(C(F)(F)F)c1)c1cc2c(s1)-c1ccccc1CC2	1.1	5	1	104	-6
C/C(=N\NC(=O)C(N)=O)c1ccc(NC(=O)c2cccs2)cc1	1	56	1.7	137*	4
Cc1ccc(-c2nc3cc(Cl)ccc3o2)cc1	0.1	27	8.5*	162*	86*
CCOC(=O)c1sc(NC(=O)c2ccc(OC)cc2)nc1C	0.9	41	1.7	105	10
Clc1ccc2oc(-c3ccccc3)cc(=NCCCN3CCOCC3)c2c1	1	70	1.8	147*	4
Cc1ccc2nc(SCC(=O)Nc3ccc(C(N)=O)cc3)[nH]c2c1	1	5	0.97	97	2
COc1cc(/C=N/Nc2ccc(C(=O)O)cc2)ccc1O	0.6	89	3	75	43
O=C(Nc1ccc2oc(-c3ccncc3)nc2c1)c1ccccc1F	1	8	1	103	5
NC(=O)c1cc2ccc(O)cc2oc1=Nc1ccccc1	1	2	2.1	130*	-3
O=C(COC(=O)c1cccc(Cl)c1)NCCN1C(=O)CSC1=O	1.1	-7	1.2	105	-9
Cc1ccc(N2C(=O)c3ccc(N)cc3C2=O)cc1C	0.8	34	3.7*	141*	19
SMILES	FLuc stim CS	APP 5'UTR act	NF-kB neuron act	STAT1 act	FLuc inh counter
CC(C)CN1C(=O)c2ccc(NC(=O)c3ccco3)cc2C1=O	0.8	9	1.1	130*	21
COc1ccc(/C=C/C(=O)c2ccccc2)c(OC)c1	0.3	236*	7.7*	147*	71*
CC(C)N1CCN(Cc2ccc3nsnc3c2)CC1CCO (stereo not drawn)	1.1	2	1.1	107	-11
CN(C)c1oc(-c2ccccc2)nc1C#N	1	-7	1.2	104	-3
COc1ccc(C(=O)Nc2ccc3c(c2)nc2n3CCSC2)cc1	0.3	82	0.95	125	66*
O=C(c1cccs1)N1CCN(c2ncccn2)CC1	1	.	1.1	99	-5
COc1ccc(N/C=C2/CCCCC2=O)cc1	0.8	5	0.91	119	16
Cc1ccc(S/C=C\C(=O)c2ccccc2)cc1	0.1	144*	10*	96	91*
O=C(Nc1nc(-c2ccco2)c(-c2ccco2)s1)C1CC(=O)N(c2ccc3c(c2)OCCO3)C1 (stereo not drawn)	1	-19	0.54	100	1
